Consider seven compounds from ChEMBL document CHEMBL1149273, “Calcitriol derivatives with two different side chains at C-20. II. Diastereoselective syntheses of the metabolically produced 24(R)-hydroxygemini” (J Med Chem, 2004).

A value given as a limit tells only on which side of the number the result lay.

Series [1] is described as follows: Maximum tolerated dose in mouse. To be noted: in vivo. The series is classed as ADME, organism-based.
The test system of series [2] is Mus musculus. The series can be described thus: Effect on calcium level in mouse at 1 […] after four diurnal doses. The format is functional, organism-based. The method, boiled down:
(§1)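 Mice received four diurnal administrations of drug in Miglyol vehicle, with vehicle-dosed controls, across a series of dose levels. Calcium levels (mg/dL) were then measured and reported with standard errors. The […] was assigned from these calcium levels.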

Series [3] has as its system Mus musculus. The series can be described thus: Effect on calcium level in mouse at 10 […] after four diurnal doses. The series is classed as functional, organism-based. The method, boiled down:
as §1

The test system of series [4] is Mus musculus. The experiment in a line: Effect on calcium level in mouse at 3 […] after four diurnal doses. The format is functional, organism-based. The method, boiled down: as §1
Series [5] is described as follows: Inhibition of INFgamma release in MLR cells relative to calcitriol. The series is classed as functional, Homo sapiens.
A short description of series [6]: Inhibition of INFgamma release in MLR cells. The format is functional, cell-based. To be noted: Homo sapiens.
For another series, the system named is Kidney. The series can be described thus: Metabolic stability in rat kidney perfusate. The format is ADME, tissue-based.
The test system of series [7] is Mus musculus. The experiment in a line: Effect on calcium level in mouse at 30 […] after four diurnal doses. The series is classed as functional, organism-based. The gist of the method:
as §1

For series [8], the system named is Mus musculus. The series can be described thus: Effect on calcium level in mouse at 100 […] after four diurnal doses. The series is classed as functional, organism-based. The method, boiled down:
as §1

Series [9] concerns Mus musculus. The series can be described thus: Effect on calcium level in mouse at 0.3 ug/kg after four diurnal doses.

For the compound `C=C1/C(=C\C=C2/CCC[C@]3(C)[C@@H](C(CCCC(C)(C)O)CCCC(C)(C)O)CC[C@@H]23)C[C@@H](O)C[C@@H]1O`, in series [1], the MTD is below 1 µg/kg. In addition, the Calcium level was 11.1 mg/dL in the series with Mus musculus [2], 16.7 mg/dL with Mus musculus [3] and 12.3 mg/dL in the series on Mus musculus [4]. The “Ratio IC50” value in series [5] came to 0.1. In addition, in [6], the 50% inhibitory concentration (IC50) came out at 4 pM. For the same compound, the Stability in the series on Kidney was 80%.

`C=C1/C(=C\C=C2/CCC[C@]3(C)[C@@H]([C@H](C)CCCC(C)(C)O)CC[C@@H]23)C[C@@H](O)C[C@@H]1O` [CALCITRIOL] had a Stability in the series on Kidney below 50%.

`CC(C)(O)CCC[C@@H](CC[C@@H](O)C(C)(C)O)[C@H]1CC[C@H]2/C(=C/C=C3C[C@@H](O)C[C@H](O)C3)CCC[C@]12C` had a maximum tolerated dose (MTD) in series [1] above 100 µg/kg. The Calcium level in the series on Mus musculus [2] is 9.53 mg/dL; with Mus musculus [7], 9.43 mg/dL; with Mus musculus [8], 9.57 mg/dL; in the series on Mus musculus [3] it was 9.43 mg/dL; in the series on Mus musculus [4], 9.9 mg/dL. In addition, in series [5], the “Ratio IC50” value stood at 160. For the same compound, the midpoint of inhibition in series [6], the IC50, lay at 3860 pM.

For the compound `CC(C)(O)CCCC(CCCC(C)(C)O)[C@H]1CC[C@H]2/C(=C/C=C3C[C@@H](O)C[C@H](O)C3)CCC[C@]12C`, in [1], the MTD was 3 µg/kg. The Calcium level was 16.5 mg/dL in the series on Mus musculus [7], 12.5 mg/dL in the series with Mus musculus [3] and 10 mg/dL in the series on Mus musculus [4]. Moreover, in series [5], the “Ratio IC50” value is 1.8. Also, it took 44 pM to reach half-maximal inhibition in series [6] (IC50). The same compound yielded a Stability with Kidney of 80%.

For `CC(C)(O)CCC[C@H](CC[C@@H](O)C(C)(C)O)[C@H]1CC[C@H]2/C(=C/C=C3C[C@@H](O)C[C@H](O)C3)CCC[C@]12C`, in [1], the MTD came to 30 µg/kg. Also, the Calcium level was found to be 9.63 mg/dL in the series on Mus musculus [2]; 9.77 mg/dL with Mus musculus [7]; 10.8 mg/dL with Mus musculus [8]; 9.57 mg/dL with Mus musculus [3]; 9.37 mg/dL with Mus musculus [4]. Also, in [5], the “Ratio IC50” value stood at 31. This compound also gave an IC50 in [6] of 781 pM.

`C=C1/C(=C\C=C2/CCC[C@]3(C)[C@@H]([C@H](CCCC(C)(C)O)CC[C@@H](O)C(C)(C)O)CC[C@@H]23)C[C@@H](O)C[C@@H]1O` returned an MTD in series [1] of 3 µg/kg. For the same compound, the Calcium level turned out to be 9.6 mg/dL with Mus musculus [9], 9.7 mg/dL in the series with Mus musculus [2] and 9.73 mg/dL with Mus musculus [4]. Moreover, in series [5], the “Ratio IC50” value came to 2.5. In series [6], this compound registered an IC50 of 80 pM.

In turn, `C=C1/C(=C\C=C2/CCC[C@]3(C)[C@@H]([C@@H](CCCC(C)(C)O)CC[C@@H](O)C(C)(C)O)CC[C@@H]23)C[C@@H](O)C[C@@H]1O` returned an MTD in series [1] of 3 µg/kg. The Calcium level in the series with Mus musculus [9] was 9.8 mg/dL; in the series on Mus musculus [2], 9.73 mg/dL; in the series with Mus musculus [4], 9.63 mg/dL. Moreover, the “Ratio IC50” value in series [5] turned out to be 18. Also, the IC50 in series [6] worked out at 579 pM.

As a reminder, the MTD is the highest dose tested that stayed within the study's limit of toxicity. Low readings indicate a narrow tolerated range, high ones a wide tolerated range. Usually IC50 stands for the point on the concentration scale where inhibition reaches its midpoint. A lower IC50 goes with greater potency in that assay.
